Shown are actives, neighbours in structure and some others; about 2.2% of the full set was active somewhere.
MDM2 E3 inh = MDM2-luciferase reporter signal enhancers, primary screen, MDM2 E3 ligase inhibitor project, cell-based, luminescence, 1536-well; E3 ubiquitin-protein ligase Mdm2 (Homo sapiens), Q00987; cell-based MDM2 ubiquitination luciferase reporter, 2 h; 0 = plate control, 100 = twice control, blank-subtracted; signal enhancement, % at 5 µM; actives 0.11% (n = 210,000); AID 1230, 2008;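 active = signal enhancement of 30% or more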;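 also: luminescence tracks abundance of the self-degrading MDM2-luciferase fusion protein; higher signal means inhibition of MDM2 E3 ligase activity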
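test system = mammalian cells stably expressing self-ubiquitinating, self-degrading MDM2 E3–luciferase fusion | quantity = 2000 cells/well | incubation = cell settling 4 h, compound treatment 2 h, both 37 °C | signal = luminescence with SteadyLite reagent, 15 min at room temperature | evaluation = % enhancement relative to plate controls after blank subtraction | benchmarks = plate controls and plate blanks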
Ins promoter up = insulin promoter activators in MIN6 cells, imaging, high-content screening, mouse beta cells; actives 0.3% (n = 190,000); z-score at 5 µM; AID 1625, 2009; MIN6 insulin promoter-GFP reporter; active compounds read high;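 active = z-score above 3 at 5 µM with at least 500 cells counted in the well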
Hsp70 activator = Hsp70 transcriptional activators, primary screen, cell-based, HeLa, Hsp70 promoter luciferase, luminescence, 10 µM. HeLa Hsp70 promoter luciferase reporter; scaled: vehicle 0, proteasome-inhibitor control 100%. activation, % at 10 µM. actives 0.04% (n = 200,000);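 active = activation above the mean across all tested compounds plus 3 SD, cutoff set per campaign, cut at about 5.5% in these data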
Wee1 degr inh = Wee1 degradation inhibitors, primary screen, cell-based, HeLa, Wee1K328M-luciferase, luminescence | HeLa Luc-Wee1K328M stability; 100% = proteasome inhibitor MG132 effect | reporter increase, % at 5 µM | actives 1.2% (n = 220,000) | Wee1-like protein kinase (Homo sapiens), P30291;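 active = activation above the mean of all tested compounds plus 3 SD, set per screening run, cut at about 8.8% in these data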;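 also: cells exposed to compound for 20 h before luminescence read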
Target sequence (P30291 whole entry K328M): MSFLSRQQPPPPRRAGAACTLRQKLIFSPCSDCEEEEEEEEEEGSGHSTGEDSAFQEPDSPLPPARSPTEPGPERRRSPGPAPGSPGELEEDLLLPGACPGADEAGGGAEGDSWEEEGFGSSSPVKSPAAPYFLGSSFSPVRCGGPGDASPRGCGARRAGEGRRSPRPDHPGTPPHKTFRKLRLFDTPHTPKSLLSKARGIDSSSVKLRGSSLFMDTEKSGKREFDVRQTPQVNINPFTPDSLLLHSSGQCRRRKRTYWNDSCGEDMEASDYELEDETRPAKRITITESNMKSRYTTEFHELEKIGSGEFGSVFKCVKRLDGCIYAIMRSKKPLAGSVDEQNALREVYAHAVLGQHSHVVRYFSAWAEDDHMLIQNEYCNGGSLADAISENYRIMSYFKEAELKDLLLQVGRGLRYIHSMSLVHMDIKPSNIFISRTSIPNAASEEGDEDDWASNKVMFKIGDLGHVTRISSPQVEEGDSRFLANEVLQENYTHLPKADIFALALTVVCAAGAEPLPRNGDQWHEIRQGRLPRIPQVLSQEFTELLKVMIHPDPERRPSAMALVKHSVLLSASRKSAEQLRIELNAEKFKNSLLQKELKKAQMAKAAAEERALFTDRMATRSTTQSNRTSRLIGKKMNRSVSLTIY
INS promoter inh = inhibitors of insulin promoter-driven GFP, primary screen, imaging, TRM-6 cells, eGFP reporter, cell count. reporter expression induced with tamoxifen. actives 0.9% (n = 130,000). AID 1273, 2008. inhibition, % at 2 µM;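 active = inhibition above the mean plus 3 SD, with well images judged a real hit on visual review, cut at about 60% in these data, passing the limit was not always enough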
RBBP9 inhibitor = human RBBP9 inhibitors, primary screen, biochemical, fluorescence polarization, FP-Rh probe, HTS; inhibition, % at 7.94 µM; recombinant RBBP9; actives 0.2% (n = 220,000); Serine hydrolase RBBP9 (Homo sapiens), O75884;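 active = inhibition above the campaign mean of all tested compounds plus 3 SD, cut at about 14% in these data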
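System: RBBP9 protein | Quantity: 2.5 µM RBBP9 dispensing solution, before mixing | Reagent: FP-Rh probe, 375 nM dispensing solution | Timing: Enzyme-compound preincubation 30 min, then probe labeling 45 min, 25 °C | Measured by: Fluorescence polarization | Read-out: % inhibition | Replication: One well per compound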
Numbers stand for hits; n = inactive; u = inconclusive; x = no result shown.

SMILES	MDM2 E3 inh	Ins promoter up	Hsp70 activator	Wee1 degr inh	INS promoter inh	RBBP9 inhibitor
CC(=O)C1=C(O)C(=O)N(c2nccs2)C1c1ccc(Br)cc1 (stereo not given)	n	n	n	9.1	n	n
O=c1[nH]c(CSc2nc3ccccc3s2)nc2ccccc12	x	n	x	9.0	x	n
O=C(CSc1n[nH]c(=O)[nH]c1=O)c1ccc([N+](=O)[O-])cc1	n	n	x	12	x	n
O=C(Nc1nc2c(s1)CN(Cc1ccccc1)CC2)c1cccc(S(=O)(=O)N2CCc3ccccc32)c1	n	n	n	11.7	n	n
CCOC(=O)C1(Cc2ccc(OC)cc2)CCN(C(=O)CCn2ccc(C)n2)CC1	n	n	n	8.8	x	n
O=S(=O)(c1ccccc1)N1CCCC1c1cccs1 (stereo not given)	n	n	x	10	x	n
CC(C)n1c(C(O)c2ccc3c(c2)OCO3)nc2ccccc21 (stereo not given)	n	n	n	n	n	n
O=C(Nc1ccc(N2CCN(C(=O)c3cccs3)CC2)c(Cl)c1)c1ccco1	n	n	n	n	n	n
Oc1cccc(/C=N/NC(=S)Nc2cccnc2)c1O	n	n	n	n	n	n
O=C1CCC(=O)N1N1C(=O)C2C3c4ccccc4C(c4ccccc43)C2C1=O (stereo not given)	n	n	n	n	x	n
COC(=O)C1=C(C)NC(=O)/C1=C\c1cc(C)n(-c2ccccc2F)c1C	n	n	n	n	n	n
COc1ccc(OC)c2[nH]c(=O)c(CCNC(=O)c3ccc(S(=O)(=O)N4CCCCC4)cc3)cc12	n	n	n	n	x	n
Cn1nc(C(=O)NCc2ccco2)c2ccccc2c1=O	n	n	n	n	61.5	n
COc1ccc(S(=O)(=O)NCC2CCCN(CC(C)(C)C)C2)cc1 (stereo not given)	n	n	n	n	x	n
O=C(NCCOc1ccc2ccccc2c1)c1cncc(Br)c1	n	n	x	n	x	n
NC(=O)C1CCN(Cc2nc(-c3cccs3)no2)CC1	n	n	x	n	x	n
CC(C)(C)NC(=O)CN(C(=O)Cn1nnc(-c2ccccc2F)n1)c1cccc2c1CCCC2	n	x	n	n	n	n
CCOc1ccc(CCNS(=O)(=O)c2cnc[nH]2)cc1OCC	n	n	n	n	n	n
CCOC(=O)N1CCN(C(=O)c2cn(CC)c3ccc(S(=O)(=O)N4CCCCC4)cc3c2=O)CC1	n	n	n	n	n	n
COc1ccc(Nc2nc(C(=O)N3CCc4ccccc4C3)cs2)cc1	33	n	n	n	n	n
CC(C)CC(NC(=O)CCl)c1ccccc1 (stereo not given)	n	n	n	n	n	n
Oc1[nH]c2ccc(Br)cc2c1N=NC(=S)Nc1ccc(F)cc1	n	x	x	n	x	n
C=CCN(c1cccc(C(F)(F)F)c1)S(=O)(=O)c1cccc(C(=O)OCC(=O)NCCC)c1	115.9	n	n	n	x	n
Cc1ccc(NC(=O)/C=C/c2ccc([N+](=O)[O-])s2)c(C)c1	n	13.3	n	n	n	n
O=C(N/N=C/c1ccc(N2CCOCC2)cc1)C1COc2ccccc2O1 (stereo not given)	n	n	n	n	x	n
SMILES	MDM2 E3 inh	Ins promoter up	Hsp70 activator	Wee1 degr inh	INS promoter inh	RBBP9 inhibitor
CN1c2cccc3cccc(c23)N(C)C1c1cccs1	n	n	n	n	n	n
CCN(CC)c1ccc(/C=N/NC(=O)c2ccc([N+](=O)[O-])cc2)cc1	n	n	n	n	n	n
CC1/C(=N/O)CC(c2ccccc2)NC1c1ccccc1 (stereo not given)	n	n	n	n	n	n
CN1CCN(C(=O)c2ccccc2NC(=O)Cc2ccccc2)CC1	n	n	n	10.2	x	n
O=C(CC1CCS(=O)(=O)C1)Nc1ccc[nH]c1=O (stereo not given)	n	n	n	n	n	16.0
Cc1ccc(/C=N/Nc2ccc3c(C(F)(F)F)cc(C(F)(F)F)nc3n2)cc1	n	n	n	n	71	n
COc1cc([N+](=O)[O-])ccc1-c1ccc(/C=N/NC(=O)OC(C)(C)C)o1	n	n	x	n	x	n
Cc1cc(NCCO)nc(-n2nc(C)cc2C)n1	n	n	n	n	79	n
Cc1nc2ccc(NC(=O)N3CCSCC3)cc2nc1C	n	n	n	n	77	n
CCC(=NC(C)c1ccccc1)c1c(O)n(C)c(=O)n(C)c1=O (stereo not given)	n	n	n	n	81	n
COc1ccccc1CN1CCNC(=O)C1CC(=O)NCCOc1cccnc1 (stereo not given)	n	n	n	n	x	n
Cc1cccc(NC2=C(NCCO)C(=O)c3ccccc3C2=O)c1	n	n	n	9.3	u	n
COCCSc1nnc(NC(=O)C(C)(C)C)s1	x	n	n	8.8	n	n
O=C(NCCO)C(=O)c1c(-c2ccccc2)cc2ccccn12	n	n	n	n	x	n
O=Cc1ccc(-c2ccc([N+](=O)[O-])cc2Cl)o1	n	n	n	n	x	n
Cc1cc2cc(C)c(SCC(=O)NCc3ccco3)nc2cc1C	31	n	n	n	x	n
CC1(C)NC(=O)N(CCOc2ccc([N+](=O)[O-])cc2)C1=O	n	n	n	9.6	n	n
CC(=O)c1cc2c(C)cc(=O)oc2cc1O	n	n	n	n	n	n
COc1cc(N=Nc2cccc(S(N)(=O)=O)c2)c2ccccc2c1N	n	5.92	x	n	x	n
CC(C)NS(=O)(=O)c1ccc(CCC(=O)NCc2ccco2)cc1	n	n	n	n	n	n
CCn1c(CNC(=O)Cc2ccc(OC)cc2)nnc1SCC(=O)Nc1nccs1	n	n	n	10.7	n	n
CSc1ccccc1NC(=O)c1cc(-c2cccs2)on1	n	n	n	9.4	x	n
COC(=O)CCC/C=C1\SC[C@@H](NC(=O)c2ccccc2)C1NC(C)=O (stereo not given in full)	n	n	n	n	n	n
O=C(O)C1CC=CCC1C(=O)Nc1ccc2c(c1)OCCO2 (stereo not given)	n	x	n	n	n	n
CNC(=S)Nc1cccc([N+](=O)[O-])c1	n	n	n	n	x	n
O=C(Nc1cccc(C(F)(F)F)c1)c1cc(S(=O)(=O)N2CCCCC2)ccc1N1CCOCC1	38	x	n	n	n	n
COCCNC(=O)Cc1ccc(F)cc1	n	3	n	n	n	n
CC(C)NS(=O)(=O)c1ccc(CCC(=O)NCc2ccncc2)cc1	n	n	n	9.5	n	n
